Test results taken from ChEMBL document CHEMBL1828624, “Synthesis and antioxidant activity of oxazolyl/thiazolylsulfonylmethyl pyrazoles and isoxazoles” (Eur J Med Chem, 2011).
Values after ≈ are worked out from the molar mass of the structure shown. Active and inactive are the calls of the source. The rule behind the calls is not given here.

Columns and labels:
Format in all cases: functional
[1] = tested on: Radical scavenging activity; test: Antioxidant activity assessed as DPPH free radical scavenging activity at 100 ug/ml after 30 mins by spectrophotometric analysis relative to control
Summary of the method: (§1)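 Compounds in methanol at […] were mixed with 0.004% (w/v) methanolic DPPH. After 30 min at room temperature, absorbance was read at 517 nm against a blank. Percent inhibition was calculated from control (all reagents minus compound) and sample absorbances. Run in triplicate.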

[2] = Antioxidant activity assessed as hydrogen peroxide scavenging activity at 75 ug/ml relative to control
[3] = Antioxidant activity assessed as nitric oxide scavenging activity at 50 ug/ml after 150 mins by Griess method relative to control
Summary of the method: (§2)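 NO was generated from sodium nitroprusside (10 mM) in phosphate buffer saline (0.2 M, pH 7.4). Compounds were added at […] and incubated 150 min at 25 °C. Percent scavenging was calculated from control (all reagents minus compound) and sample absorbances. Run in triplicate.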

[4] = Antioxidant activity assessed as hydrogen peroxide scavenging activity at 50 ug/ml relative to control
[5] = Antioxidant activity assessed as nitric oxide scavenging activity at 75 ug/ml after 150 mins by Griess method relative to control; summary of the method: as §2
[6] = tested on: Radical scavenging activity; test: Antioxidant activity assessed as DPPH free radical scavenging activity at 75 ug/ml after 30 mins by spectrophotometric analysis relative to control; summary of the method: as §1
[7] = Antioxidant activity assessed as hydrogen peroxide scavenging activity at 100 ug/ml relative to control
[8] = tested on: Radical scavenging activity; test: Antioxidant activity assessed as DPPH free radical scavenging activity after 30 mins by spectrophotometric analysis; summary of the method: as §1
[9] = tested on: Radical scavenging activity; test: Antioxidant activity assessed as DPPH free radical scavenging activity at 50 ug/ml after 30 mins by spectrophotometric analysis relative to control; summary of the method: as §1
[10] = Antioxidant activity assessed as nitric oxide scavenging activity at 100 ug/ml after 150 mins by Griess method relative to control; summary of the method: as §2

Compound	inhibition [1]	Activity [2]	Activity [3]	Activity [4]	Activity [5]	inhibition [6]	Activity [7]	IC50 [8]	inhibition [9]	Activity [10]
O=S(=O)(CC1=NCCO1)C1C(c2ccccc2)=NN(c2ccccc2)C1c1ccccc1 (stereo not given)	58%	45.5%	46.7%	44.4%	51.4%	53.4%	48.1%	86.25 µg/mL (≈ 194 µM)	48.2%	57.9%
O=S(=O)(CC1=NCCS1)C1=NNCC1c1ccccc1 (stereo not given)	inactive	inactive	inactive	inactive	inactive	inactive	inactive	Not Active	inactive	inactive
O=S(=O)(CC1=NCCS1)c1n[nH]cc1-c1ccc(Cl)cc1	inactive	inactive	inactive	inactive	inactive	inactive	inactive	Not Active	inactive	inactive
O=S(=O)(CC1=NCCS1)c1c(-c2ccc(Cl)cc2)noc1-c1ccc(Cl)cc1	inactive	inactive	inactive	inactive	inactive	inactive	inactive	Not Active	inactive	inactive
Cc1ccc(C2CNN=C2S(=O)(=O)CC2=NCCS2)cc1 (stereo not given)	48.2%	42.2%	43.1%	39.8%	48.6%	44%	45%	103.73 µg/mL (≈ 321 µM)	40.9%	52.1%
COc1ccc(-c2nn(-c3ccccc3)c(-c3ccc(C)cc3)c2S(=O)(=O)CC2=NCCO2)cc1	70.3%	68.7%	61.6%	67.6%	66.6%	67.6%	72.5%	71.07 µg/mL (≈ 146 µM)	65.5%	68.2%
O=S(=O)(CC1=NCCS1)c1c(-c2ccccc2)noc1-c1ccccc1	inactive	inactive	inactive	inactive	inactive	inactive	inactive	Not Active	inactive	inactive
O=S(=O)(CC1=NCCO1)c1c(-c2ccc(Cl)cc2)nn(-c2ccccc2)c1-c1ccc(Cl)cc1	inactive	inactive	inactive	inactive	inactive	inactive	inactive	Not Active	inactive	inactive
COc1ccc(C2=NOC(c3ccc(C)cc3)C2S(=O)(=O)CC2=NCCO2)cc1 (stereo not given)	66.5%	66.6%	61.9%	65.9%	65.9%	63.3%	70.9%	75.16 µg/mL (≈ 181 µM)	58.1%	71.2%
O=S(=O)(CC1=NCCO1)C1C(c2ccccc2)=NOC1c1ccccc1 (stereo not given)	57.9%	53.3%	53.9%	51.7%	57.2%	55.2%	56.6%	86.31 µg/mL (≈ 233 µM)	49.4%	62.8%
O=S(=O)(CC1=NCCS1)C1C(c2ccc(Cl)cc2)=NOC1c1ccc(Cl)cc1 (stereo not given)	inactive	inactive	inactive	inactive	inactive	inactive	inactive	Not Active	inactive	inactive
O=S(=O)(CC1=NCCS1)C1C(c2ccccc2)=NOC1c1ccccc1 (stereo not given)	inactive	inactive	inactive	inactive	inactive	inactive	inactive	Not Active	inactive	inactive
O=S(=O)(CC1=NCCO1)c1c(-c2ccc(Cl)cc2)noc1-c1ccc(Cl)cc1	inactive	inactive	inactive	inactive	inactive	inactive	inactive	Not Active	inactive	inactive
